TRPC6 act = mouse TRPC6 channel activators, primary screen, cell-based, HEK293, membrane potential dye; Short transient receptor potential channel 6 (Mus musculus), Q61143; HEK293-TRPC6 membrane potential dye fluorescence; active compounds read high; B-score at 10 µM; hit rate 0.13% among 310,000; AID 2550, 2010;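 active means B-score of the integrated fluorescence ratio above library mean plus 3 SD, and starting fluorescence ratio within library mean plus 5 SD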;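 further: higher score means more depolarization so channel activation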
TRPC4 agonist = activators of mouse TRPC4 channel, primary screen, Fluo4 calcium, HEK293 TRPC4beta/mu-opioid cells. Short transient receptor potential channel 4 (Mus musculus), Q9QUQ5. B-score at 10 µM. hit rate 0.49% among 310,000. Fluo4 calcium fluorescence; active compounds read high;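 active means B-score above 5 SD of library B-scores, and initial fluorescence ratio not above library mean plus 5 SD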;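 further: positive B-score marks a calcium rise read as TRPC4 activation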
Target sequence (Q9QUQ5 whole entry, looked up): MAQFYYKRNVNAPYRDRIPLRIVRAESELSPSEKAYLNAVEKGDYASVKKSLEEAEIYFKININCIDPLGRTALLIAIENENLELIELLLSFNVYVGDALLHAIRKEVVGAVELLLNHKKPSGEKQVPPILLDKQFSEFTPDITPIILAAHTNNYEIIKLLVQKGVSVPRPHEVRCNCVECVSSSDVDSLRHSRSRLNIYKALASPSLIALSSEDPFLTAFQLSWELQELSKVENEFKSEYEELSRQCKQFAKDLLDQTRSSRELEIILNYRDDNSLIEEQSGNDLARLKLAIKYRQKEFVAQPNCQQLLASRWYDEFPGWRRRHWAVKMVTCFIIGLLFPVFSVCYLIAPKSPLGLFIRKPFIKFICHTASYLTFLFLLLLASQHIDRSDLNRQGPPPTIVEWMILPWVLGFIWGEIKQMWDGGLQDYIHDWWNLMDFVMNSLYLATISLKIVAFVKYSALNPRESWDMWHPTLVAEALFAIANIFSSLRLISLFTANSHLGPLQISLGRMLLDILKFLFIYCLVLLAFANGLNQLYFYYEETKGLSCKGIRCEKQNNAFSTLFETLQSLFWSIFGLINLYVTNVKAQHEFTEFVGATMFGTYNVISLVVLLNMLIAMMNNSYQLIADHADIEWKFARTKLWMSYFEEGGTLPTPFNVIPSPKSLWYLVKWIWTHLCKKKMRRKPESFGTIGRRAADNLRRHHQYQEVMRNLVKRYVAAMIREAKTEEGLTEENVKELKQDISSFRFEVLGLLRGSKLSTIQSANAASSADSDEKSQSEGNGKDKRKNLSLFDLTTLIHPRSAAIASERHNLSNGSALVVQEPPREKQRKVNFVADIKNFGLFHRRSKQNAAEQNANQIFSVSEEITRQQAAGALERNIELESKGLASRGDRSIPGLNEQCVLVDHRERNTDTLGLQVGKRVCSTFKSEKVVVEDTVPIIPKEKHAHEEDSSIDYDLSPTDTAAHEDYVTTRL
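System – HEK293 cells stably co-expressing mouse TRPC4beta and mu-opioid receptor · Signal – Fluo4 calcium-sensitive dye fluorescence, kinetic, 1 Hz baseline · Benchmarks – buffer (low) and maximal DAMGO (high) · Read-out – B score of integrated fluorescence ratio per well · Incubation – dye loading 45 min room temperature, 110 s kinetic read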
TRPC4 block = inhibitors of mouse TRPC4 channel, primary screen, Fluo4 calcium, HEK293 TRPC4beta/mu-opioid cells | DAMGO-evoked Fluo4 calcium flux; active compounds read low | hit rate 0.39% among 300,000 | Short transient receptor potential channel 4 (Mus musculus), Q9QUQ5 | B-score at 10 µM;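 active means B-score over 3 SD under the library average, no early fluorescence shift, positive overall ratio signal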
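Assay system: TRPC4beta/mu-opioid receptor HEK293 cell line; compound dosing: single concentration per test compound; detection: Fluo4 Ca2+ flux fluorescence; evaluation: per-well B score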
TRPC4 PAM = positive allosteric modulators of TRPC4, primary screen, cell-based, mouse TRPC4beta, HEK293 mu-opioid, Fluo-4 calcium. B-score at 10 µM. DAMGO EC20, Fluo-4 Ca2+ flux; active compounds read high. Short transient receptor potential channel 4 (Mus musculus), Q9QUQ5. hit rate 0.42% among 310,000;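 active means B-score of calcium response area above 5 SD of library B-scores, with initial fluorescence ratio within 5 SD of library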;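 further: B-score of integrated fluorescence ratio over time as area under calcium response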
TRPC6 inh = mouse TRPC6 channel inhibitors, primary screen, cell-based, HEK293, membrane potential dye | ACh-evoked depolarization; active compounds read low | B-score at 10 µM | hit rate 1.1% among 310,000 | AID 2553, 2010;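 active means B-score under library mean minus 3 SD, initial fluorescence not abnormally high, positive integrated signal ratio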;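 further: B-score derived from integrated fluorescence ratio over the kinetic read; more negative B-score means stronger inhibition of depolarization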
TRPC4 spec 2 = second selectivity test of TRPC6 inhibitors: effect on mouse TRPC4; inhibition, % at 10 µM; HEK293 TRPC4/MOR, membrane potential dye fluorescence; channel activated by saturating DAMGO dose; hit rate 42% among 920; shares compounds with TRPC6 inh;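 active means compounds whose fluorescence signal differed from control wells by over 3 SD, either direction, in both duplicate plates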
TRPC4 spec = mouse TRPC4 modulation by TRPC6 hits, confirmation, selectivity assay for TRPC6 inhibitor project, cell-based, HEK293 TRPC4/mu-opioid, membrane potential dye; hit rate 61% among 920; activity change, negative = inhibition, % at 10 µM; membrane potential fluorescence; AID 2777, 2010; shares compounds with TRPC6 inh;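 active means rise or fall in signal beyond 3 SD of buffer-only wells in both replicate plates, either sign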;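 further: integrated kinetic ratio of fluorescence range over baseline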
HEK293 MPD ctr 2-1 = nonspecific membrane potential effects, parental HEK293, confirmation, counter-screen for TRPC6 inhibitor project, cell-based, second counter screen | hit rate 31% among 920 | shares compounds with TRPC6 inh | parental HEK293 membrane potential dye fluorescence; maximal acetylcholine challenge after compound addition | signal change vs control, % at 10 µM;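 active means membrane potential signal moving either way by over 3 SD of the maximum-effect control, in both duplicate plates, meaning non-specific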
HEK293 MPD ctr-1 = membrane potential modulation in parental HEK293, confirmation, counter-screen for TRPC6 inhibitor project, cell-based; shares compounds with TRPC6 inh; parental HEK293 membrane potential dye fluorescence; hit rate 60% among 920; membrane potential signal change, % at 10 µM;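 active means membrane potential signal shifting up or down by more than 3 SD of buffer-only wells, on both duplicate plates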
HEK293 MPD ctr-2 = parental HEK293 membrane potential modulation, confirmation, counter-screen for TRPC6 modulator project, cell-based | membrane potential dye fluorescence | membrane potential signal change, % at 10 µM | hit rate 51% among 2,400 | AID 488924, 2010 | shares compounds with TRPC6 inh;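 active means membrane potential signal moves up or down beyond 5 SD from buffer-only wells, on both duplicate plates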
HEK293 MPD ctr 2-2 = parental HEK293 nonspecific activity of TRPC6 modulators, second screen; shares compounds with TRPC6 inh; membrane potential dye fluorescence; after compound, maximal acetylcholine stimulation; inhibition, % at 10 µM; hit rate 14% among 2,400; AID 488926;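 active means membrane potential signal drops by more than 5 SD from the mean control signal, in both duplicate plates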;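 further: plate controls were acetylcholine ECmax control wells for no effect and buffer only wells for full effect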
TRPC4 ctr mod = TRPC4 modulation by TRPC6 hit compounds, confirmation, selectivity assay for TRPC6 modulator project, cell-based, HEK293 TRPC4/mu-opioid, membrane potential dye, mouse. shares compounds with TRPC6 inh. membrane potential fluorescence. percent change from control (negative = decrease, positive = increase), % at 10 µM. hit rate 69% among 2,400. AID 488927, 2010;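 active means membrane potential signal moved up or down beyond 5 SD of buffer control wells, in both duplicate plates, actives on both sides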;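 further: plate controls were assay buffer wells for no effect and DAMGO maximal-effect wells for full effect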
TRPC4/MOR inh 2 = mouse TRPC4 off-target activity of TRPC6 modulators, second screen. shares compounds with TRPC6 inh. HEK293 TRPC4/mu-opioid, membrane potential dye fluorescence; stimulated with maximal-effect DAMGO. inhibition, % at 10 µM. hit rate 55% among 2,400. AID 488928;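 active means drop in membrane potential signal beyond 5 SD of the control wells in both duplicate plates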;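 further: TRPC4 counter screen for TRPC6 hits run under conditions tuned for TRPC6 not TRPC4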
TRPC6 block conf = mouse TRPC6 channel inhibitors, confirmation, HEK293 cells, membrane potential dye, duplicate | shares compounds with TRPC6 inh | ACh-evoked depolarization | inhibition, % at 10 µM | hit rate 43% among 3,300;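 active means fluorescence ratio falls more than 5 SD below the full-stimulation control mean, in both duplicate runs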;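 further: integrated fluorescence ratio of peak minus minimum over baseline after agonist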
TRPC6 act conf = mouse TRPC6 channel activators, confirmation, HEK293 cells, membrane potential dye, duplicate. shares compounds with TRPC6 inh. HEK293-TRPC6 membrane potential dye fluorescence, FDSS. activation, % at 10 µM. hit rate 11% among 2,800;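 active means ratio signal rise beyond 5 SD above unstimulated control wells' mean, seen in both duplicate runs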;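 further: plate controls were buffer EC0 wells for no effect and acetylcholine ECmax response for full effect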
* marks the source's active call; other numbers are inactive results; i = inactive; nt = not tested or not shown. This is a sample that favours compounds with a hit; in the whole collection about 2.3% have one here.

SMILES	TRPC6 act	TRPC4 agonist	TRPC4 block	TRPC4 PAM	TRPC6 inh	TRPC6 block conf	TRPC6 act conf	others
Cc1ccc(-n2c(-c3ccco3)nc3nc4ccccc4nc32)cc1	i	i	i	i	i	nt	nt
CNCCOc1ccccc1-c1ccccc1	i	i	i	i	i	nt	nt
CC1(C)CC(=O)c2sc(NC(=O)c3ccc4ncsc4c3)nc2C1	i	i	i	i	i	nt	nt
CCOC(=O)c1cnc2c(C)cccc2c1NCc1ccco1	i	i	i	i	i	nt	nt
Cc1cc(C)c2nc(N3CCC(C(=O)NCc4cccnc4)CC3)sc2c1	i	i	i	i	-5.3*	i	i	HEK293 MPD ctr-2=i;HEK293 MPD ctr 2-2=i;TRPC4 ctr mod=i;TRPC4/MOR inh 2=i
Cc1nc(-c2ccc(-n3nncc3-c3ccco3)cc2)cs1	i	i	i	i	i	nt	nt
CN1CCN(C2=Nc3cc(Cl)ccc3Nc3ccccc32)CC1	i	i	i	i	-6.9*	i	i	TRPC4 spec 2=i;TRPC4 spec=i;HEK293 MPD ctr 2-1=-2.0%*;HEK293 MPD ctr-1=i
COc1cc2nc(NCCCN3CCN(C)CC3)n3nc(-c4ccccc4)nc3c2cc1OC	i	i	i	i	-6.6*	i	i	HEK293 MPD ctr-2=-75%*;HEK293 MPD ctr 2-2=i;TRPC4 ctr mod=i;TRPC4/MOR inh 2=63%*
CSCCC(=O)N1CCC(CCC(=O)NC2CC2)CC1	i	i	i	i	i	nt	nt
O=c1[nH]c(/C=C/c2ccc(Cl)cc2Cl)c([N+](=O)[O-])c(=O)[nH]1	i	i	i	i	i	nt	nt
COc1ccc(CCn2c(=N)c(C(=O)NC3CCCC3)cc3c(=O)n4ccccc4nc32)cc1	i	i	i	i	-6.5*	64%*	i	HEK293 MPD ctr-2=169%*;HEK293 MPD ctr 2-2=114%*;TRPC4 ctr mod=26%*;TRPC4/MOR inh 2=86%*
CCCCNCCCOc1cccc(Cl)c1	i	i	i	i	i	nt	nt
[O-]/[N+](=C/c1cccnc1)c1ccc(Br)cc1	i	i	i	i	-6*	i	i	HEK293 MPD ctr-2=i;HEK293 MPD ctr 2-2=i;TRPC4 ctr mod=i;TRPC4/MOR inh 2=i
Cc1ccccc1OCCC(=O)OCC(=O)Nc1c(C)nn(-c2ccccc2)c1C	i	i	i	i	i	nt	nt
Cc1cc(C)n(-c2ccc(C(=O)OCC(=O)Nc3ccc(Cl)cc3[N+](=O)[O-])cc2)n1	i	i	i	i	i	nt	nt
CCn1nc(C)c(NC(=O)c2cnn3c(C(F)F)cc(-c4ccccc4)nc23)c1C	i	i	i	i	i	nt	nt
CC(NCc1ccc(N(C)C)cc1)C1CC2CCC1C2 (stereo unspecified)	i	i	i	i	-6.5*	77%*	nt	HEK293 MPD ctr-2=231%*;HEK293 MPD ctr 2-2=70%*;TRPC4 ctr mod=51%*;TRPC4/MOR inh 2=60%*
O=c1c2ccccc2[nH]c(=S)n1CCCN1CCC(Cc2ccccc2)CC1	i	i	i	i	-5.9*	56%*	i	HEK293 MPD ctr-2=i;HEK293 MPD ctr 2-2=i;TRPC4 ctr mod=-10%*;TRPC4/MOR inh 2=80%*
Cn1c(-c2c(N)n(CCc3ccccc3)c3nc4ccccc4nc23)nc2ccccc21	i	i	-6*	i	-5.7*	i	i	HEK293 MPD ctr-2=264%*;HEK293 MPD ctr 2-2=i;TRPC4 ctr mod=56%*;TRPC4/MOR inh 2=80%*
CN(C)CCN(C(=O)c1ccc2c(c1)OCCO2)c1nc2cc3c(cc2s1)OCO3	i	i	i	i	-6.4*	88%*	i	HEK293 MPD ctr-2=-82%*;HEK293 MPD ctr 2-2=100%*;TRPC4 ctr mod=-24%*;TRPC4/MOR inh 2=92%*
O=C(NC(Cc1ccccc1)C(=O)O)/C(=C/c1ccc(F)cc1)NC(=O)c1ccccc1 (stereo unspecified)	i	i	i	i	i	nt	nt
COc1ccc2cc3cc(C(=O)NCCN4CCc5ccccc5C4)oc3nc2c1	i	i	i	i	i	nt	nt
COc1ccc(C(=O)c2c3ccc(C(F)(F)F)cc3[n+]([O-])n2CCCN)cc1	i	i	i	i	-5.7*	48%*	i	HEK293 MPD ctr-2=i;HEK293 MPD ctr 2-2=i;TRPC4 ctr mod=-9.5%*;TRPC4/MOR inh 2=47%*
Cc1cc(C)cc(C(=O)N2CCC3(CC2)NCCc2[nH]cnc23)c1	i	i	i	i	i	nt	nt
O=C(c1ccco1)N1CCN(S(=O)(=O)c2ccc(Br)cc2)CC1	i	i	i	i	i	nt	nt

Screening results: PubChem, Johns Hopkins Ion Channel Center
